Test results as given in ChEMBL document CHEMBL1649143, “In vitro activities of fluconazole and voriconazole against clinical isolates of Candida spp. determined by disk diffusion testing in Turin, Italy” (2009).
Values after ≈ are worked out from the molar mass of the structure shown.

Legend:
Pichia kudriavzevii [1] = experiment: Antifungal activity against Candida krusei by reference dilution method; assay type: functional
Pichia norvegensis [2] = experiment: Antifungal activity against Candida norvegensis by reference dilution method; assay type: functional
Candida albicans [3] = experiment: Antifungal activity against Candida albicans by reference dilution method; assay type: functional
Pichia kudriavzevii [4] = experiment: Antifungal activity against Candida krusei assessed as percent susceptible isolates at 1 ug/disc by CLSI M44-A disk diffusion method; assay type: functional
Summary of the method: (§1)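 Agar disk diffusion per CLSI M44-A on clinical Candida isolates collected in Turin, Italy; 1,024 isolates tested in total. Each isolate was classed as susceptible (S), susceptible-dose dependent (SDD) or resistant (R), and the percentage of isolates per species in each category was reported.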

Nakaseomyces glabratus [5] = experiment: Antifungal activity against Candida glabrata assessed as percent susceptible isolates at 1 ug/disc by CLSI M44-A disk diffusion method; assay type: functional; summary of the method: as §1
Diutina rugosa = experiment: Antifungal activity against Candida rugosa assessed as percent susceptible isolates at 1 ug/disc by CLSI M44-A disk diffusion method; assay type: functional; summary of the method: as §1
Pichia norvegensis [6] = experiment: Antifungal activity against Candida norvegensis assessed as percent dose dependent percent susceptible isolates at 1 ug/disc by CLSI M44-A disk diffusion method; assay type: functional; summary of the method: as §1
Cyberlindnera jadinii = experiment: Antifungal against Candida utilis assessed as percent susceptible isolates at 1 ug/disc by CLSI M44-A disk diffusion method; assay type: functional; summary of the method: as §1
[Candida] intermedia = Antifungal activity against Candida intermedia assessed as percent susceptible isolates at 1 ug/disc by CLSI M44-A disk diffusion method; assay type: functional, Sungouiella intermedia; summary of the method: as §1
Candida albicans [7] = experiment: Antifungal activity against Candida albicans assessed as percent susceptible isolates at 1 ug/disc by CLSI M44-A disk diffusion method; assay type: functional; summary of the method: as §1
Pichia kudriavzevii [8] = experiment: Antifungal activity against Candida krusei assessed as dose dependent percent susceptible isolates at 1 ug/disc by CLSI M44-A disk diffusion method; assay type: functional; summary of the method: as §1
Candida tropicalis [9] = experiment: Antifungal activity against Candida tropicalis assessed as dose dependent percent susceptible isolates at 1 ug/disc by CLSI M44-A disk diffusion method; assay type: functional; summary of the method: as §1
Nakaseomyces glabratus [10] = experiment: Antifungal activity against Candida glabrata by reference dilution method; assay type: functional
Pichia fermentans = experiment: Antifungal activity against Candida lambica assessed as percent susceptible isolates at 1 ug/disc by CLSI M44-A disk diffusion method; assay type: functional; summary of the method: as §1
Pichia kudriavzevii [11] = experiment: Antifungal activity against Candida krusei assessed as percent resistant isolates at 1 ug/disc by CLSI M44-A disk diffusion method; assay type: functional; summary of the method: as §1
Clavispora lusitaniae = experiment: Antifungal activity against Candida lusitaniae assessed as percent susceptible isolates at 1 ug/disc by CLSI M44-A disk diffusion method; assay type: functional; summary of the method: as §1
[12] = Antifungal activity against Candida holmii assessed as percent susceptible isolates at 1 ug/disc by CLSI M44-A disk diffusion method; assay type: functional; conditions: Kazachstania exigua; summary of the method: as §1
[13] = Antifungal activity against Candida membranifaciens assessed as percent susceptible isolates at 1 ug/disc by CLSI M44-A disk diffusion method; assay type: functional; summary of the method: as §1
Kluyveromyces marxianus [14] = experiment: Antifungal activity against Candida kefyr assessed as percent dose dependent percent susceptible isolates at 1 ug/disc by CLSI M44-A disk diffusion method; assay type: functional; summary of the method: as §1
Kluyveromyces marxianus [15] = experiment: Antifungal activity against Candida kefyr assessed as percent susceptible isolates at 1 ug/disc by CLSI M44-A disk diffusion method; assay type: functional; summary of the method: as §1
Candida tropicalis [16] = experiment: Antifungal activity against Candida tropicalis by reference dilution method; assay type: functional
Candida parapsilosis [17] = experiment: Antifungal activity against Candida parapsilosis assessed as percent susceptible isolates at 1 ug/disc by CLSI M44-A disk diffusion method; assay type: functional; summary of the method: as §1
Pichia norvegensis [18] = experiment: Antifungal activity against Candida norvegensis assessed as percent susceptible isolates at 1 ug/disc by CLSI M44-A disk diffusion method
Nakaseomyces glabratus [19] = experiment: Antifungal activity against Candida glabrata assessed as percent resistant isolates at 1 ug/disc by CLSI M44-A disk diffusion method; assay type: functional; summary of the method: as §1
Candida parapsilosis [20] = experiment: Antifungal activity against Candida parapsilosis by reference dilution method; assay type: functional; conditions: Lodderomyces parapsilosis
Candida = experiment: Antifungal activity against Candida sp. by reference dilution method; assay type: functional
Candida tropicalis [21] = experiment: Antifungal activity against Candida tropicalis assessed as percent susceptible isolates at 1 ug/disc by CLSI M44-A disk diffusion method; assay type: functional; summary of the method: as §1
Nakaseomyces glabratus [22] = experiment: Antifungal activity against Candida glabrata assessed as dose dependent percent susceptible isolates at 1 ug/disc by CLSI M44-A disk diffusion method; assay type: functional; summary of the method: as §1
[23] = Antifungal activity against Candida humicola assessed as percent susceptible isolates at 1 ug/disc by CLSI M44-A disk diffusion method; assay type: functional; summary of the method: as §1
Candida tropicalis [24] = experiment: Antifungal activity against Candida tropicalis assessed as percent resistant isolates at 1 ug/disc by CLSI M44-A disk diffusion method; assay type: functional; summary of the method: as §1
Kluyveromyces marxianus [25] = experiment: Antifungal activity against Candida kefyr by reference dilution method; assay type: functional

**Q.** For C[C@@H](c1ncncc1F)[C@](O)(Cn1cncn1)c1ccc(F)cc1F [VORICONAZOLE], which MIC50 (Pichia kudriavzevii [1]) is on record?
**A.** 0.5 µg/mL (≈ 1.43 µM)

**Q.** What about the MIC90 (Pichia kudriavzevii [1]) of the same compound?
**A.** 2 µg/mL (≈ 5.73 µM)

**Q.** What about the MIC50 (Pichia norvegensis [2]) of the same compound?
**A.** 0.25 µg/mL (≈ 0.716 µM)

**Q.** And the MIC90 (Pichia norvegensis [2])?
**A.** 1 µg/mL (≈ 2.86 µM)

**Q.** And the MIC50 (Candida albicans [3])?
**A.** 0.06 µg/mL (≈ 0.172 µM)

**Q.** And the MIC90 (Candida albicans [3])?
**A.** 0.12 µg/mL (≈ 0.344 µM)

**Q.** And the Activity (Pichia kudriavzevii [4])?
**A.** 92%

**Q.** And the Activity (Nakaseomyces glabratus [5])?
**A.** 87%

**Q.** And the Activity (Diutina rugosa)?
**A.** 100%

**Q.** And the Activity (Pichia norvegensis [6])?
**A.** 7%

**Q.** And the Activity (Cyberlindnera jadinii)?
**A.** 100%

**Q.** And the Activity ([Candida] intermedia)?
**A.** 100%

**Q.** And the Activity (Candida albicans [7])?
**A.** 99.8%

**Q.** What about the Activity (Pichia kudriavzevii [8]) of the same compound?
**A.** 4%

**Q.** And the Activity (Candida tropicalis [9])?
**A.** 3%

**Q.** And the MIC50 (Nakaseomyces glabratus [10])?
**A.** 0.25 µg/mL (≈ 0.716 µM)

**Q.** And the MIC90 (Nakaseomyces glabratus [10])?
**A.** 4 µg/mL (≈ 11.5 µM)

**Q.** What about the Activity (Pichia fermentans) of the same compound?
**A.** 100%

**Q.** And the Activity (Pichia kudriavzevii [11])?
**A.** 4%

**Q.** What about the Activity (Clavispora lusitaniae) of the same compound?
**A.** 100%

**Q.** And the Activity [12]?
**A.** 100%

**Q.** What about the Activity [13] of the same compound?
**A.** 100%

**Q.** What about the Activity (Kluyveromyces marxianus [14]) of the same compound?
**A.** 4%

**Q.** What about the Activity (Kluyveromyces marxianus [15]) of the same compound?
**A.** 96%

**Q.** What about the MIC50 (Candida tropicalis [16]) of the same compound?
**A.** 0.12 µg/mL (≈ 0.344 µM)

**Q.** What about the MIC90 (Candida tropicalis [16]) of the same compound?
**A.** 2 µg/mL (≈ 5.73 µM)

**Q.** And the Activity (Candida parapsilosis [17])?
**A.** 100%

**Q.** What about the Activity (Pichia norvegensis [18]) of the same compound?
**A.** 93%

**Q.** What about the Activity (Nakaseomyces glabratus [19]) of the same compound?
**A.** 11%

**Q.** What about the MIC50 (Candida parapsilosis [20]) of the same compound?
**A.** 0.06 µg/mL (≈ 0.172 µM)

**Q.** And the MIC90 (Candida parapsilosis [20])?
**A.** 0.12 µg/mL (≈ 0.344 µM)

**Q.** What about the MIC50 (Candida) of the same compound?
**A.** 0.06 µg/mL (≈ 0.172 µM)

**Q.** And the MIC90 (Candida)?
**A.** 1 µg/mL (≈ 2.86 µM)

**Q.** And the Activity (Candida tropicalis [21])?
**A.** 90%

**Q.** And the Activity (Nakaseomyces glabratus [22])?
**A.** 3%

**Q.** And the Activity [23]?
**A.** 100%

**Q.** What about the Activity (Candida tropicalis [24]) of the same compound?
**A.** 7%

**Q.** And the MIC (Kluyveromyces marxianus [25])?
**A.** 0.008 µg/mL (≈ 0.0229 µM)

**Q.** And the MIC50 (Kluyveromyces marxianus [25])?
**A.** 0.01 µg/mL (≈ 0.0286 µM)

**Q.** What about the MIC90 (Kluyveromyces marxianus [25]) of the same compound?
**A.** 0.06 µg/mL (≈ 0.172 µM)
